RGS4-Gao reg = modulators of RGS4 binding to Galphao, primary screen, biochemical, multiplexed bead flow cytometry; Guanine nucleotide-binding protein G(o) subunit alpha (Homo sapiens), P09471; actives lie on both sides; binding response (% of control), % at 10 µM; 0.33% of 220,000 active; in the data active = binding response below about 49% or above about 150%; inactive = in between;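 also: fluorescent Galphao activated with aluminum fluoride binding bead-coupled RGS4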
RGS16-Gao HTS = modulators of RGS16 binding to Galphao, primary screen, biochemical, human proteins, multiplexed bead flow cytometry | 0.38% of 220,000 active | binding response (% of control), % at 10 µM | bead-based flow cytometry RGS16-Galphao binding, fluorescence; actives lie on both sides | Regulator of G-protein signaling 16 (Homo sapiens) + Guanine nucleotide-binding protein …;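 also: Galphao activated by GDP with aluminum fluoride before binding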
Target sequence (O15492 whole entry, looked up): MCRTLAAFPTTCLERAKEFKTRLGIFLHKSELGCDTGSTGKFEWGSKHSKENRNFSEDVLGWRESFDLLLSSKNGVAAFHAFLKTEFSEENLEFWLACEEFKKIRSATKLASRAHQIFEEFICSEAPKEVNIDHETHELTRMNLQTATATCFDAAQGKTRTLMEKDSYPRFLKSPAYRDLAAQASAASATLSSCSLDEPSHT
Target sequence (P09471 whole entry, looked up): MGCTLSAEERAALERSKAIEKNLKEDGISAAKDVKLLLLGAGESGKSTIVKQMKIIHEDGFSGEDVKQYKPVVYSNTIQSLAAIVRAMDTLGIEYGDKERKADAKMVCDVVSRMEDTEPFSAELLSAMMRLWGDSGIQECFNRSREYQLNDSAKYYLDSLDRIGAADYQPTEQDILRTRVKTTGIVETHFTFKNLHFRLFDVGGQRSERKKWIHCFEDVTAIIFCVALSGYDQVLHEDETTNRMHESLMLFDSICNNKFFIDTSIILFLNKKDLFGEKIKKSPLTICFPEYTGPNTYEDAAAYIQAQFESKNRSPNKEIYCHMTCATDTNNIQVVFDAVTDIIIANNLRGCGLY
Biofilm kill mix = clotrimazole potentiators killing C. albicans biofilm, primary screen, 4-compound mixtures. AID 1242, 2008. C. albicans biofilm persisters + clotrimazole, fluorescence viability; primary screen in compound mixtures of four per well. inhibition, % at 7.6 µM. 0.02% of 120,000 active;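 active = inhibition above 30.3% in the primary screen of four-compound pools, then above 30% when the compound was retested; inconclusive = passed the primary limit but could not be retested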;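 also: compounds exposed to preformed 24 h biofilms for 48 h; 0% = untreated biofilm control and 100% = clotrimazole plus chlorhexidine kill blank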
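System: C. albicans CAF4-2 wild-type biofilms; Medium: RPMI/MOPS medium, pH 7.0; Reagent: Clotrimazole, 50 µg/mL; Times: biofilm formation 24 h, compound exposure 48 h, 37 °C; Detection: 2-h Alamar Blue fluorescence, 535/590 nm excitation/emission; Evaluation: percent inhibition of biofilm viability.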
RGS8-Gao reg = RGS8-Galphao binding modulators, primary screen, biochemical, multiplexed bead flow cytometry; Guanine nucleotide-binding protein G(o) subunit alpha (Homo sapiens), P09471; actives lie on both sides; response (percent of control binding), % at 10 µM; 0.34% of 220,000 active; in the data active = response below about 60% or above about 140%; inactive = in between;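 also: Galphao activated as the GDP aluminium fluoride complex binding bead-coupled RGS8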
RGS7-Gao = RGS7-Galphao binding modulators, primary screen, biochemical, multiplexed bead flow cytometry. AID 1439, 2008. 0.35% of 220,000 active. Guanine nucleotide-binding protein G(o) subunit alpha (Homo sapiens), P09471. actives lie on both sides. binding response (% of control), % at 10 µM; in the data active = binding response below about 49% or above about 150%; inconclusive = no clear call, values can overlap the other calls; inactive = in between;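 also: fluorescent Galphao held in activated GDP-AlF4 state binding bead-coupled RGS7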
RGS-Gao = modulators of RGS–Galpha-o binding, primary screen, biochemical, multiplexed beads, flow cytometry, RGS4/7/8/16/19. AID 1504, 2009. multiplexed bead flow cytometry. shares compounds with RGS16-Gao HTS. 99% of 1,600 active. RGS4–Galpha-o binding response, % at 10 µM;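 also: fluorescently labeled Galpha-o bound to GDP with aluminium fluoride binding biotinylated RGS beads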
Target sequence (P09471 whole entry, looked up): as above
Target sequence (P49798 whole entry, looked up): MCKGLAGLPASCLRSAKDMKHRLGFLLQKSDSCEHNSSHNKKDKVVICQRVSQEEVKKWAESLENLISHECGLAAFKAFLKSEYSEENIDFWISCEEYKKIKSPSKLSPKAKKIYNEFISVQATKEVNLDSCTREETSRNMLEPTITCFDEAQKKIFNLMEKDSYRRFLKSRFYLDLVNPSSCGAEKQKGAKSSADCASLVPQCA
Biotin-avidin = disruption of biotin probe capture by avidin, counter-screen for RGS protein interaction modulators, biochemical, flow cytometry, bead-based. shares compounds with RGS16-Gao HTS. inhibition, % at 10 µM. 1,700 tested, under 10 active. streptavidin beads, fluorescein-biotin binding;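 active = inhibition above 50%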;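 also: median green fluorescence of gated singlet beads compared with DMSO control wells; 0% = DMSO wells and 100% = complete loss of bead fluorescence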
RGS8-Gao single = RGS8-Galphao binding modulators, confirmation, biochemical, multiplexed bead flow cytometry, single concentration | bead-based flow cytometry RGS8-Galphao binding, fluorescence; actives lie on both sides | shares compounds with RGS16-Gao HTS | 3% of 1,700 active | binding response (% of control), % at 10 µM; in the data active = binding response below about 72% or above about 130%; inactive = in between;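 also: Galphao activated as GDP AlF4 complex before binding bead RGS8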
RGS7-Gao confirm = RGS7-Galphao binding modulators, confirmation, biochemical, multiplexed bead flow cytometry, single concentration; shares compounds with RGS16-Gao HTS; bead-based flow cytometry RGS7-Galphao binding; actives lie on both sides; response (percent of control binding), % at 10 µM; 7.8% of 1,700 active; in the data active = response below about 75% or above about 130%; inactive = in between;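 also: fluorescent Galphao activated with GDP and aluminum fluoride binding bead-coupled RGS7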
RGS16-Gao conf = modulators of RGS16-Galphao protein binding, confirmation, biochemical, single concentration, multiplexed bead flow cytometry. response (% of control binding), % at 10 µM. AID 1838, 2009. 4% of 1,700 active. shares compounds with RGS16-Gao HTS. bead-based flow cytometry; actives lie on both sides; in the data active = response below about 74% or above about 130%; inactive = in between;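 also: Galphao activated as the GDP aluminium fluoride complex binding bead-coupled RGS16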
RGS4-Gao single = modulators of RGS4-Galphao protein binding, confirmation, biochemical, single concentration, multiplexed bead flow cytometry. shares compounds with RGS16-Gao HTS. actives lie on both sides. binding response (% of control), % at 10 µM. 4% of 1,700 active. AID 1840, 2009; in the data active = binding response below about 74% or above about 130%; inactive = in between
RGS19-Gao conf = regulators of RGS19-Galphao binding, confirmation, biochemical, single point, multiplexed bead flow cytometry | shares compounds with RGS16-Gao HTS | bead-based flow cytometry RGS19-Galphao binding; actives lie on both sides | response (percent of control binding), % at 10 µM | 5% of 1,700 active; in the data active = response below about 50% or above about 160%; inactive = in between;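 also: 100% = no compound control and 0% = blank background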
* = called active by the depositor; ? = inconclusive; / = not tested or not shown; [ ] = remark or other dose. The list is not random: actives were taken first. Their share in the collection is about 0.74%. Unless noted, no rule for the calls is given here.

SMILES | RGS4-Gao reg | RGS16-Gao HTS | Biofilm kill mix | RGS8-Gao reg | RGS7-Gao | RGS-Gao | Biotin-avidin | RGS8-Gao single | RGS7-Gao confirm | RGS16-Gao conf | RGS4-Gao single | RGS19-Gao conf
CC12CCC(C(=O)Nc3ccc(Cl)cc3)([C@H](Br)C1=O)C2(C)C (stereo partly drawn) | / | / | 15.9 | / | / | / | -0.3 | 101.2 | 106.8 | 103.1 | 99.8 | 105.0
CN(C)C(=O)NC(Nc1ccc(Cl)cc1Cl)C(Cl)(Cl)Cl (stereo not drawn) | 71.0 | 17.0* | / | 55.9* | 66.8 | 71.0* | 2.4 | 94.7 | 88.7 | 89.5 | 88.9 | 92.4
O=C(O)C(Cc1cn[nH]n1)=NO | 96.8 | 97.1 | 3.2 | 98.5 | ? | / | / | / | / | / | / | /
COc1ccc(NC(=O)Nc2cc(C)ccc2OC(F)F)c(OC)c1 | / | / | / | / | / | / | -0.1 | 81.2 | 71.6* | 79.8 | 77.7 | 71.4
CC1CCCC(C)N1C(=O)CN1C(=O)C(C)(C)Oc2ccc(C(=O)NC3CCCC3)cc21 (stereo not drawn) | / | / | / | / | / | / | -0.5 | 99.7 | 101.9 | 100.5 | 100.9 | 97.8
COc1ccccc1NC(=O)C1CCCCC1 | 106.8 | 99.6 | / | 97.3 | 158.4*[activator] | 106.8* | / | / | / | / | / | /
CC12CCC(C(=O)Nc3cccc(Cl)c3)(C(Br)C1=O)C2(C)C (stereo not drawn) | 107.4 | 115.4 | 6.9 | 105.3 | 109.1 | / | / | / | / | / | / | /
Oc1ccccc1Nc1nc(NCC2CCCO2)c2ccccc2n1 (stereo not drawn) | 95.6 | 89.5 | / | 98.7 | 41.0* | 95.6* | 1.7 | 100.4 | 104.5 | 103.1 | 101.1 | 104.3
COC(=O)CCC(=O)NNC(=O)CCCOc1ccc(Cl)cc1Cl | 99.8 | 101.5 | / | 104.6 | 102.1 | / | / | / | / | / | / | /
COc1ccc(Oc2c(O)c3ccccc3n(C)c2=O)cc1 | 9.1* | -92.1 | 11.0 | 9.0* | 16.8* | / | -3.0 | 98.7 | 97.3 | 97.4 | 97.2 | 100.6
S=c1[nH]nc(Cn2cnc3ccccc32)n1-c1ccccc1 | 102.0 | 104.1 | 9.6 | 100.8 | 113.0 | / | / | / | / | / | / | /
N#Cc1c(-c2ccccc2)nc(SCC(=O)N(c2ccccc2)c2ccccc2)[nH]c1=O | 76.7 | 6.4 | 9.2 | 49.7* | 51.1 | 76.7* | 1.3 | 104.5 | 101.5 | 103.6 | 100.0 | 108.2
COc1cc(-c2cc(C(=O)NN3CCN(C)CC3)c3ccccc3n2)cc(OC)c1OC | 110.5 | 281.8*[activator] | -7.5 | 133.2 | 108.8 | 110.5* | 0.4 | 101.4 | 103.8 | 102.2 | 102.1 | 103.3
Cc1ccc(S(=O)(=O)CC(=O)Nc2ccc(F)c(F)c2F)cc1 | -12.1* | -6.7* | 17.5 | 9.2* | ? | / | -1.0 | 100.7 | 101.5 | 99.5 | 101.4 | 97.4
Cc1cccc(C(=O)N[C@H](C(=O)Nc2cccc(S(=O)(=O)N3CCCC3)c2)C(C)C)c1 | 108.8 | 109.5 | 14.8 | 103.2 | ? | / | / | / | / | / | / | /
Cc1ccc(Nc2c(-c3ccc(N(C)C)cc3)nc3ncccn23)cc1 | 96.2 | 92.1 | 7.2 | 96.8 | ? | / | / | / | / | / | / | /
CCOc1ccc2sc(NS(=O)(=O)c3ccc(OC)c(OC)c3)nc2c1 | / | / | / | / | / | / | 0.1 | 100.8 | 101.8 | 98.9 | 98.7 | 106.7
O=c1c2cc(Cl)ccc2[nH]c(=S)n1Cc1cccs1 | 93.5 | 17.3* | 20.4 | 72.2 | 95.0 | 93.5* | -1.6 | 98.5 | 92.4 | 98.1 | 95.3 | 84.0
O=C(O)Cc1csc(NC(=O)c2ccco2)n1 | 101.3 | 96.0 | / | 98.3 | 103.4 | / | / | / | / | / | / | /
COc1ccc(S(=O)(=O)NCc2cc(-c3ccccc3Cl)no2)cc1 | 101.8 | 109.9 | 13.4 | 104.9 | 105.8 | / | / | / | / | / | / | /
COc1ccc2nc(N/C(N)=N/C(=S)Nc3c(C)cccc3C)nc(C)c2c1 | 113.2 | 203.2*[activator] | -6.8 | 118.8 | 117.8 | 113.2* | 0.6 | 99.4 | 98.7 | 102.7 | 98.9 | 88.3
CCOC(=O)/C(=N/Nc1ccc(C)cc1)S(=O)(=O)c1ccc(Cl)cc1 | 105.2 | 109.2 | / | 101.0 | 102.3 | / | / | / | / | / | / | /
COC(=O)c1ccc(NC(=O)C2CCN(C(=O)c3cc(OC)c(OC)c(OC)c3)CC2)cc1 | 276.4*[activator] | / | / | / | 137.3 | / | -2.1 | 102.8 | 106.5 | 102.6 | 100.4 | 107.3
O=C1NCC(O)=C1C=NC12CC3CC(CC(C3)C1)C2 | 102.3 | 106.4 | / | 106.7 | 99.8 | / | 1.0 | 101.0 | 99.6 | 100.1 | 100.0 | 91.3
O=C(COc1ccccc1)Nc1ccccc1Cl | 93.7 | 93.8 | 10.2 | 97.0 | 90.4 | / | / | / | / | / | / | /
O=C(Cc1ccccc1F)NCC1(N2CCOCC2)CCCCC1 | 104.0 | 103.1 | 32.0 | 102.8 | ? | / | / | / | / | / | / | /
O=C(c1ccco1)N1CCN(c2ccc([N+](=O)[O-])c(N3CCOCC3)c2)CC1 | 42.8* | 50.5 | 8.4 | 51.3* | 30.9* | / | -1.8 | 100.1 | 61.0* | 82.6 | 77.3 | 65.9
CCOC(=O)CN1C(=O)S/C(=C/c2ccc3c(c2)n(C)c(=O)n3C)C1=O | 85.2 | 23.2* | 17.9 | 83.8 | 83.8 | 85.2* | -2.2 | 101.1 | 97.4 | 99.3 | 98.0 | 114.4
O=C(NNS(=O)(=O)c1ccc(F)cc1)c1ccc(S(=O)(=O)N2CCCCC2)cc1 | 103.0 | 112.3 | 9.9 | 100.5 | 100.5 | / | / | / | / | / | / | /
CN1CCN(C(=O)Nc2cccc(-c3ccccc3)c2)CC1 | 101.9 | 103.8 | 11.5 | 103.0 | ? | / | / | / | / | / | / | /

Screens from PubChem.
